{"data": "Experimental data of several laboratories", "organism": "Pseudomonas aeruginosa", "note": "Compare with care: the assays were run in different laboratories."}
{"SMILES": "O=C(O)c1cn(C2CC2)c2cc(N3CCNCC3)c(F)cc2c1=O", "test": "microbial growth", "test system": "K799/61", "setting": "1000 µg/mL", "quantity": "inhibition zone", "result": "33.5 mm"}
{"SMILES": "C[C@@H](O)[C@H]1C(=O)N2C(C(=O)O)=C(S[C@@H]3CN[C@H](C(=O)N(C)C)C3)[C@H](C)[C@H]12", "test": "microbial growth", "test system": "PAO1", "quantity": "MIC90", "result": "0.25 µg/mL"}
{"SMILES": "CSc1ccc(/C=C/c2cc(/C=C3\\Sc4ccccc4N3CCCN3CCCC3)c3ccccc3[n+]2C)cc1.[I-]", "test": "microbial growth, broth dilution", "test system": "ATCCBAA2108", "setting": "drug-resistant strain", "quantity": "MIC", "result": "64 µg/mL"}
{"SMILES": "CCCCCCCCCCCC(=O)OC[C@H]1O[C@@H](n2cc(C)c(=O)[nH]c2=O)C[C@@H]1O", "test": "microbial killing, broth dilution", "quantity": "MBC", "result": "16 µg/mL"}
{"SMILES": "CC1(C)S[C@@H]2[C@H](NC(=O)[C@H](N)c3ccccc3)C(=O)N2[C@H]1C(=O)O", "test": "microbial growth, well diffusion", "test system": "ATCC27853", "setting": "60000 µg/mL", "quantity": "inhibition zone", "result": "32 mm"}
{"SMILES": "CCCCCCCCCCCC(=O)OC[C@H]1O[C@@H](n2cc(C)c(=O)[nH]c2=O)C[C@@H]1OC(=O)c1ccc(C(C)(C)C)cc1", "test": "microbial killing, broth dilution", "quantity": "MBC", "result": "16 µg/mL"}
{"SMILES": "COC(=O)c1cc(-c2cccc(NC(=O)Nc3cccc(F)c3)c2)on1", "test": "microbial growth, broth dilution", "test system": "ATCC27853", "quantity": "MIC", "result": "> 64 µg/mL"}
{"SMILES": "COc1cccc(OC)c1C(=O)N[C@@H]1C(=O)N2[C@@H]1SC(C)(C)[C@@H]2C(=O)O", "test": "microbial growth, broth dilution", "test system": "ATCCBAA2108", "setting": "drug-resistant strain", "quantity": "MIC", "result": "> 64 µg/mL"}
{"SMILES": "ONCc1cc(F)cc(F)c1", "test": "microbial growth", "test system": "ATCC15692", "setting": "8 h", "quantity": "MIC50", "result": "150 µg/mL"}
{"SMILES": "O=C(Nc1cccc(-c2cc(C(=O)O)no2)c1)Nc1ccc(Cl)c(Cl)c1", "test": "microbial growth, broth dilution", "test system": "ATCC27853", "quantity": "MIC", "result": "> 64 µg/mL"}
